Source: ChEMBL document CHEMBL1142550, “Thiopyrano[2,3-e]indol-2-ones: angelicin heteroanalogues with potent photoantiproliferative activity” (Bioorg Med Chem, 2008)
Active and inactive are the calls of the source. The calls are words filed in the database; no cut-off is given here.

Columns and labels:
[1] = system: Jurkat; experiment: Photocytotoxicity against human JURKAT cells treated 30 mins before 3.75 J/cm'2 UVA irradiation measured after 72 hrs by MTT assay; assay type: functional, cell-based; settings: light or radiation study
[2] = Photocytotoxicity against human NCTC 2544 cells treated 30 mins before 3.75 J/cm'2 UVA irradiation measured after 72 hrs by MTT assay; assay type: functional, cell-based; settings: NCTC-2544, light or radiation study
[3] = system: HL-60; experiment: Photocytotoxicity against human HL-60 cells treated 30 mins before 2.5 J/cm'2 UVA irradiation measured after 72 hrs by MTT assay; assay type: functional, cell-based; settings: HL-60, light or radiation study
[4] = system: LoVo; experiment: Photocytotoxicity against human LoVo cells treated 30 mins before 3.75 J/cm'2 UVA irradiation measured after 72 hrs by MTT assay; assay type: functional, cell-based; settings: light or radiation study
[5] = system: LoVo; experiment: Photocytotoxicity against human LoVo cells treated 30 mins before 2.5 J/cm'2 UVA irradiation measured after 72 hrs by MTT assay; assay type: functional, cell-based; settings: light or radiation study
[6] = system: HT-1080; experiment: Photocytotoxicity against human HT1080 cells treated 30 mins before 2.5 J/cm'2 UVA irradiation measured after 72 hrs by MTT assay; assay type: functional, cell-based; settings: HT-1080, light or radiation study
[7] = system: HT-1080; experiment: Photocytotoxicity against human HT1080 cells treated 30 mins before 3.75 J/cm'2 UVA irradiation measured after 72 hrs by MTT assay; assay type: functional, cell-based; settings: HT-1080, light or radiation study
[8] = Photocytotoxicity against human NCTC 2544 cells treated 30 mins before 2.5 J/cm'2 UVA irradiation measured after 72 hrs by MTT assay; assay type: functional, cell-based; settings: NCTC-2544, light or radiation study
[9] = system: Jurkat; experiment: Photocytotoxicity against human JURKAT cells treated 30 mins before 2.5 J/cm'2 UVA irradiation measured after 72 hrs by MTT assay; assay type: functional, cell-based; settings: light or radiation study
[10] = system: HL-60; experiment: Photocytotoxicity against human HL-60 cells treated 30 mins before 3.75 J/cm'2 UVA irradiation measured after 72 hrs by MTT assay; assay type: functional, cell-based; settings: HL-60, light or radiation study
[11] = system: LoVo; experiment: Photocytotoxicity against human LoVo cells at 1.25 uM treated 30 mins before 2.5 J/cm'2 UVA irradiation measured after 72 hrs by MTT assay in presence of 2,6-di-t-butylhydroxyanisole; assay type: functional, cell-based
Procedure, shortened: (§1)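 LoVo cells were seeded at 5×10³ per well in Ham's F12/10% FCS. Drug 1.25 μM was given with an additive: BHA 10⁻⁵ M, DMTU 1 mM, GSH 1 mM or NaN₃ 10 mM. After 30 min in HBSS at 37 °C, cells received UVA 2.5 J cm⁻², and MTT viability was read 72 h later.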

[12] = system: Escherichia coli; experiment: Induction of DNA photodamage of Escherichia coli pBR322 exposed to 3.5 J/cm'2 UVA irradiation in presence of reduced glutathione
Procedure, shortened: (§2)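 pBR322 supercoiled plasmid (100 ng) in 10 mM phosphate buffer pH 7.2 irradiated with UVA (365 nm, 4.0 mW cm⁻²; 3.5 J cm⁻²) at [DNA]/[drug] ratios 1, 2 and 4. Aliquots were then incubated at 37 °C with Fpg or Endo III. Scavenger runs used drug ratio 1 with mannitol 10 mM, GSH 1 mM or NaN₃ 10 mM. Samples were run on 1% agarose in TAE, 70 V, 4 h. Read-out was % form II by densitometry, mean ± SEM of three independent experiments.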

[13] = system: Jurkat; experiment: Induction of apoptosis in human JURKAT cells assessed as increase in reactive oxygen species release treated 30 mins before 2.5 J/cm'2 UVA irradiation measured after 24 hrs by hydroethidine staining; assay type: functional, cell-based
Procedure, shortened: (§3)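 Jurkat cells were irradiated (UVA 2.5 J cm⁻²) with drug at several concentrations. At 24 h they were resuspended in HBSS with hydroethidine 0.1 μM, DCFDA 2.5 μM or NAO 5.0 μM for 30 min at 37 °C. Flow cytometry used ex 488 nm, em 585 nm (HE) or 530 nm (DCFDA, NAO). Values are means ± SEM, n=3.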

[14] = system: Jurkat; experiment: Induction of apoptosis in human JURKAT cells assessed as annexin V positive cells treated 30 mins before 2.5 J/cm'2 UVA irradiation measured after 24 hrs by flow cytometry; assay type: functional, cell-based
Procedure, shortened: (§4)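 Jurkat cells were exposed to drug in HBSS pH 7.2 (from DMSO stock) for 30 min at 37 °C, then given UVA 2.5 J cm⁻² (365 nm) at several concentrations. After 24 h, cells were stained with Annexin V-FITC plus propidium iodide and analysed by flow cytometry (ex 488 nm; em 525 nm FITC, 560–680 nm PI).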

[15] = system: LoVo; experiment: Photocytotoxicity against human LoVo cells at 1.25 uM treated 30 mins before 2.5 J/cm'2 UVA irradiation measured after 72 hrs by MTT assay in presence of N-N'-dimethylthiourea; assay type: functional, cell-based; procedure, shortened: as §1
[16] = system: Escherichia coli; experiment: Induction of DNA photodamage of Escherichia coli pBR322 exposed to 3.5 J/cm'2 UVA irradiation in presence of formamidopyrimidine DNA glycosylase; procedure, shortened: as §2
[17] = system: Escherichia coli; experiment: Induction of DNA photodamage of Escherichia coli pBR322 exposed to 3.5 J/cm'2 UVA irradiation in presence of mannitol; procedure, shortened: as §2
[18] = system: Jurkat; experiment: Induction of apoptosis in human JURKAT cells assessed as increase in cardiolipin oxidation treated 30 mins before 2.5 J/cm'2 UVA irradiation measured after 24 hrs by N-nonyl acridine orange staining; assay type: functional, cell-based; procedure, shortened: as §3
[19] = system: Jurkat; experiment: Induction of necrosis in human JURKAT cell sat 5.0 uM treated 30 mins before 2.5 J/cm'2 UVA irradiation measured after 24 hrs; assay type: functional; procedure, shortened: as §4
[20] = system: Jurkat; experiment: Induction of apoptosis in human JURKAT cells assessed as reduction in mitochondrial membrane potential at 5 uM treated 30 mins before 2.5 J/cm'2 UVA irradiation measured after 24 hrs by flow cytometry; assay type: functional, cell-based
Procedure, shortened: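 Jurkat cells were treated with drug at 5 μM and UVA 2.5 J cm⁻², then sampled at different times after irradiation. Cells were resuspended in HBSS with JC-1 2.5 μM for 10 min at 37 °C, then analysed by flow cytometry. Values are mean ± SEM of three experiments.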

[21] = system: Jurkat; experiment: Induction of apoptosis in human JURKAT cells assessed as caspase 3 activation treated 30 mins before 2.5 J/cm'2 UVA irradiation measured after 24 hrs by colorimetric assay
[22] = system: Erythrocyte; experiment: Induction of protein photodamage of human erythrocyte ghost plasmatic membrane assessed as disappearance of the spectrin subunit bands at 10 uM treated 30 mins before 2.5 J/cm'2 UVA irradiation by electrophoresis; assay type: cell-based
Procedure, shortened: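 Erythrocyte ghost membranes (1.0 mg/ml protein) were irradiated with drug at increasing UVA doses.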

[23] = system: Nucleic Acid; experiment: Induction of DNA photodamage of salmon testes DNA assessed as DNA intercalation by circular dichroism; assay type: nucleic-acid assay; settings: Salmonidae
Procedure, shortened: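 Circular dichroism of salmon testes DNA (2 μM) with ligand at ligand/DNA ratios 0.02 and 0.04 in phosphate buffer. Spectra are the average of 4 scans.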

[24] = system: LoVo; experiment: Photocytotoxicity against human LoVo cells at 1.25 uM treated 30 mins before 2.5 J/cm'2 UVA irradiation measured after 72 hrs by MTT assay in presence of reduced glutathione; assay type: functional, cell-based; procedure, shortened: as §1
[25] = system: Escherichia coli; experiment: Induction of DNA photodamage of Escherichia coli pBR322 exposed to 3.5 J/cm'2 UVA irradiation in presence of endonuclease 3; procedure, shortened: as §2
[26] = system: Escherichia coli; experiment: Induction of DNA photodamage of Escherichia coli pBR322 exposed to 3.5 J/cm'2 UVA irradiation in presence of sodium azide; procedure, shortened: as §2
[27] = system: Jurkat; experiment: Induction of apoptosis in human JURKAT cells supernatant assessed as lipid peroxidation treated 30 mins before 2.5 J/cm'2 UVA irradiation measured after 24 hrs by thiobarbituric acid assay; assay type: functional, cell-based
Procedure, shortened: (§5)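 Cells were grown 2 days to confluence, then irradiated in HBSS with drug 10 μM at varied UVA doses. At 24 h, the TBA test was run on supernatant and on cell homogenates. Malonaldehyde was quantified against a 1,1,3,3-tetraethoxypropane standard and expressed as nmol TBARS per total protein.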

[28] = system: Jurkat; experiment: Induction of apoptosis in human JURKAT cells assessed as increase in reactive oxygen species release treated 30 mins before 2.5 J/cm'2 UVA irradiation measured after 24 hrs by DCFDA staining; assay type: functional, cell-based; procedure, shortened: as §3
[29] = system: LoVo; experiment: Photocytotoxicity against human LoVo cells at 1.25 uM treated 30 mins before 2.5 J/cm'2 UVA irradiation measured after 72 hrs by MTT assay in presence of sodium azide; assay type: functional, cell-based; procedure, shortened: as §1
[30] = system: Jurkat; experiment: Induction of apoptosis in human JURKAT cells assessed as lysosomal damage treated 30 mins before 2.5 J/cm'2 UVA irradiation measured after 24 hrs by flow cytometry; assay type: functional, cell-based
Procedure, shortened: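 Jurkat cells were irradiated (2.5 J cm⁻²) with drug at several concentrations. At 24 h cells were stained with acridine orange 5 μg/mL for 15 min at 37 °C, washed, and analysed by flow cytometry (ex 488, em 546 nm).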

[31] = system: Jurkat; experiment: Induction of apoptosis in human JURKAT cells homogenate assessed as lipid peroxidation treated 30 mins before 2.5 J/cm'2 UVA irradiation measured after 24 hrs by thiobarbituric acid assay; assay type: functional, cell-based; procedure, shortened: as §5
[32] = system: Nucleic Acid; experiment: Induction of DNA photodamage of salmon testes DNA assessed as DNA intercalation by linear dichroism; assay type: nucleic-acid assay; settings: Salmonidae
Procedure, shortened: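 Linear dichroism in a flow cell with salmon testes DNA at 2.27 mM in phosphate buffer, ligand/DNA r = 0, 0.02 and 0.04. Absorbance spectra were recorded alongside.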

[33] = system: Jurkat; experiment: Induction of apoptosis in human JURKAT cells assessed as decrease in intracellular GSH levels treated 30 mins before 2.5 J/cm'2 UVA irradiation measured after 24 hrs by flow cytometry; assay type: functional, cell-based
Procedure, shortened: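 Jurkat cells were irradiated (2.5 J cm⁻²) with drug at several concentrations. At 24 h cells were harvested and incubated with monobromobimane 50 μM for 10 min at 37 °C. GS-mBBr was measured by flow cytometry (ex 354, em 450). Values are mean ± SEM, n=3.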

[34] = system: Escherichia coli; experiment: Induction of DNA photodamage of Escherichia coli pBR322 exposed to 3.5 J/cm'2 UVA irradiation; procedure, shortened: as §2

Cc1cc2c3sc(=O)ccc3ccc2n1-c1ccccc1
IC50 [1]: 3.5 µM | IC50 [2]: 14.8 µM | IC50 [3]: 2.6 µM | IC50 [4]: 4.2 µM | IC50 [5]: 5.1 µM | IC50 [6]: 5.4 µM | IC50 [7]: 2 µM | IC50 [8]: 17 µM | IC50 [9]: 2.5 µM | IC50 [10]: 1.3 µM

COc1c2occc2cc2ccc(=O)oc12 [METHOXSALEN]
IC50 [2]: 0.9 µM | IC50 [7]: 1.9 µM | IC50 [8]: 5.5 µM | IC50 [9]: 1.2 µM

Cc1cc2c3sc(=O)ccc3ccc2n1C
Activity [11]: inactive | Activity [12]: inactive | IC50 [1]: 0.2 µM | Activity [13]: Active | IC50 [2]: 1.6 µM | Activity [14]: Dose-dependent effect | Activity [15]: inactive | Activity [16]: Active | Activity [17]: inactive | Activity [18]: Active | Activity [19]: 2% | Activity [20]: Active | Activity [21]: Active | Activity [22]: Active | Activity [23]: inactive | Activity [24]: inactive | Activity [25]: Active | Activity [26]: inactive | IC50 [6]: 0.9 µM | Activity [27]: Active | Activity [28]: Active | IC50 [7]: 0.6 µM | IC50 [8]: 2.1 µM | Activity [29]: Active | IC50 [9]: 0.5 µM | Activity [30]: Active | Activity [31]: Active | Activity [32]: inactive | Activity [33]: Dose-dependent effect | Activity [34]: inactive

Cc1cc2c(n1C)CCc1ccc(=O)sc1-2
IC50 [1]: > 10 µM | IC50 [2]: > 20 µM | IC50 [3]: > 10 µM | IC50 [4]: > 20 µM | IC50 [5]: > 20 µM | IC50 [6]: > 20 µM | IC50 [7]: > 20 µM | IC50 [8]: > 20 µM | IC50 [9]: > 10 µM | IC50 [10]: > 10 µM

Cc1cc2c(n1-c1ccccc1)CCc1ccc(=O)sc1-2
IC50 [1]: 3.5 µM | IC50 [2]: > 20 µM | IC50 [3]: 6.2 µM | IC50 [4]: 12.3 µM | IC50 [5]: > 20 µM | IC50 [6]: 11 µM | IC50 [7]: 10.5 µM | IC50 [8]: > 20 µM | IC50 [9]: 4.2 µM | IC50 [10]: 2.7 µM

Cc1cc2c(n1Cc1ccccc1)CCc1ccc(=O)sc1-2
IC50 [1]: 2.2 µM | IC50 [2]: > 20 µM | IC50 [3]: 4 µM | IC50 [5]: > 20 µM | IC50 [6]: 11.2 µM | IC50 [7]: 9.8 µM | IC50 [8]: > 20 µM | IC50 [9]: 4 µM

O=c1ccc2ccc3occc3c2o1 [ANGELICIN]
IC50 [2]: 1.5 µM | IC50 [8]: 4.2 µM | IC50 [9]: 0.9 µM

Cc1cc2c(n1S(=O)(=O)c1ccccc1)CCc1ccc(=O)sc1-2
IC50 [1]: 5 µM | IC50 [2]: > 20 µM | IC50 [3]: > 10 µM | IC50 [4]: > 20 µM | IC50 [5]: > 20 µM | IC50 [6]: > 20 µM | IC50 [7]: > 20 µM | IC50 [8]: > 20 µM | IC50 [9]: 7.3 µM | IC50 [10]: > 10 µM
